Laboratory results reported in ChEMBL document CHEMBL4043080 (J Med Chem, 2017).
Calls of active or inactive are those of the source. No cut-off for these calls is given here.

What was measured:
[1] = Inhibition of mouse PKA using CREBtide as substrate after 30 mins in presence of ATP by ADP-Glo kinase assay
Method in brief: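 Mouse PKA catalytic subunit activity by ADP-Glo luminescence per kit protocol; inhibition curves fitted to obtain values.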

Rhodopsin kinase GRK1 = Rhodopsin kinase GRK1 (Bos taurus, UniProt P28327); experiment: Inhibition of bovine GRK1 (1 to 535 residues) after 5 mins after 5 mins in presence of ATP by phosphorimaging assay
[2] = molecular target: G protein-coupled receptor kinase 5 (Bos taurus, UniProt P43249); experiment: Inhibition of bovine GRK5 after 5 mins after 5 mins in presence of ATP by phosphorimaging assay
Liver = experiment: Half life in CD-1 mouse liver microsomes at 1 uM measured up to 60 mins in presence of NADPH by LC-MS/MS analysis; assay type: ADME, microsome; conditions: 1 h
[3] = molecular target: T1, Beta-adrenergic receptor kinase 1 (Mus musculus) (UniProt Q99MK8); experiment: Inhibition of GRK2 in isoproterenol-stimulated C57/BL6 mouse cardiomyocytes assessed as increase in contractility by measuring cell shortening at 1 uM pretreated for 10 mins followed by beta-AR agonist isoproterenol addition for 2 mins
T1 sequence (whole entry): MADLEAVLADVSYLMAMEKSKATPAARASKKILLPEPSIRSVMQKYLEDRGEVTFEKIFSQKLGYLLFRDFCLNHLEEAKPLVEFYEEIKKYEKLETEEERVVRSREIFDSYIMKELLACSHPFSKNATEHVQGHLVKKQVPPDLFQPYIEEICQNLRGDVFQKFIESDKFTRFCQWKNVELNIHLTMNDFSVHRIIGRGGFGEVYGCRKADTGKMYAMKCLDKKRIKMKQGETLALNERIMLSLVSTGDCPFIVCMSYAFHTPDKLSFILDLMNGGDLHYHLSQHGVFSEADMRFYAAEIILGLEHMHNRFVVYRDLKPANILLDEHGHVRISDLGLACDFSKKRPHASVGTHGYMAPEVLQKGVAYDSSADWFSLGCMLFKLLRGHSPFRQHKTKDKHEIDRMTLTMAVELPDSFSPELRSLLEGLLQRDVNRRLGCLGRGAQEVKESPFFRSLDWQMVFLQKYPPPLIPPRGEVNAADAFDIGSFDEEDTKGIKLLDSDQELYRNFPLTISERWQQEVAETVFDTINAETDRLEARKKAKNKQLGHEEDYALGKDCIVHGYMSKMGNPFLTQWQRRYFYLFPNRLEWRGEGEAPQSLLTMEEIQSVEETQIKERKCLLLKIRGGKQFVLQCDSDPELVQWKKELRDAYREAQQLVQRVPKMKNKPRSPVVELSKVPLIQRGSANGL

[4] = molecular target: T1, Beta-adrenergic receptor kinase 1 (Mus musculus); conditions: C57/BL6
[5] = molecular target: T1, Beta-adrenergic receptor kinase 1 (Mus musculus); experiment: Inhibition of GRK2 in isoproterenol-stimulated C57/BL6 mouse cardiomyocytes assessed as increase in contractility by measuring cell shortening at 0.1 uM pretreated for 10 mins followed by beta-AR agonist isoproterenol addition for 2 mins
[6] = Plasma concentration in CD-1 mouse at 10 mg/kg, ip after 4 hrs administered as single dose by LC-MS/MS analysis; assay type: ADME, organism-based
Method in brief: (§1)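 Female CD-1 mice given a single ip dose of 10 mg/kg in 15% DMSO/15% PEG-400/70% PBS (v/v); blood sampled at 0.5, 2, 4 and 7 h, centrifuged, plasma frozen at −80 °C; drug quantified by positive-ion MRM LC–MS/MS; parameters by noncompartmental analysis.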

[7] = Plasma concentration in CD-1 mouse at 10 mg/kg, ip after 7 hrs administered as single dose by LC-MS/MS analysis; assay type: ADME, organism-based; method in brief: as §1
Mus musculus = experiment: AUC (0 to 7 hrs) in CD-1 mouse at 10 mg/kg, ip administered as single dose by LC-MS/MS analysis; assay type: ADME, organism-based; design: time < 7 hr, dose 10 mg/kg, route intraperitoneal; conditions: in vivo; method in brief: as §1
[8] = molecular target: T1, Beta-adrenergic receptor kinase 1 (Mus musculus); experiment: Inhibition of GRK2 in isoproterenol-stimulated C57/BL6 mouse cardiomyocytes assessed as increase in contractility by measuring cell shortening at 0.5 uM pretreated for 10 mins followed by beta-AR agonist isoproterenol addition for 2 mins

G protein-coupled receptor kinase 5, sequence (P43249 whole entry): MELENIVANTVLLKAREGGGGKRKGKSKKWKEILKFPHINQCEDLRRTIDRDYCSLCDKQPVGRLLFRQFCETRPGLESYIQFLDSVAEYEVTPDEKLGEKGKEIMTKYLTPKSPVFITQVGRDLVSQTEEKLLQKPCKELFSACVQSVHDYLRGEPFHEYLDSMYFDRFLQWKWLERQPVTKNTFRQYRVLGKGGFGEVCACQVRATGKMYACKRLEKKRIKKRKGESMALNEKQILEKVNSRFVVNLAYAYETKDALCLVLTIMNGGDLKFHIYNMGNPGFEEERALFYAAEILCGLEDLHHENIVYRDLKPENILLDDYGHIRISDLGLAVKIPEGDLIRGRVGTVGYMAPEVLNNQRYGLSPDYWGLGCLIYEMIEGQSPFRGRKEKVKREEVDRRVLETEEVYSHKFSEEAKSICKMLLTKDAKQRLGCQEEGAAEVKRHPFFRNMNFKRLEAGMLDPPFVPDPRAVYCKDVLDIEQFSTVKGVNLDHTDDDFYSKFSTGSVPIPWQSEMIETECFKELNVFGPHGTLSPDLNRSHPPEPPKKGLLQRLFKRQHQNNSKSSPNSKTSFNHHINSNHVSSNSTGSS
Rhodopsin kinase GRK1, sequence (P28327 whole entry, the tested form may be a part): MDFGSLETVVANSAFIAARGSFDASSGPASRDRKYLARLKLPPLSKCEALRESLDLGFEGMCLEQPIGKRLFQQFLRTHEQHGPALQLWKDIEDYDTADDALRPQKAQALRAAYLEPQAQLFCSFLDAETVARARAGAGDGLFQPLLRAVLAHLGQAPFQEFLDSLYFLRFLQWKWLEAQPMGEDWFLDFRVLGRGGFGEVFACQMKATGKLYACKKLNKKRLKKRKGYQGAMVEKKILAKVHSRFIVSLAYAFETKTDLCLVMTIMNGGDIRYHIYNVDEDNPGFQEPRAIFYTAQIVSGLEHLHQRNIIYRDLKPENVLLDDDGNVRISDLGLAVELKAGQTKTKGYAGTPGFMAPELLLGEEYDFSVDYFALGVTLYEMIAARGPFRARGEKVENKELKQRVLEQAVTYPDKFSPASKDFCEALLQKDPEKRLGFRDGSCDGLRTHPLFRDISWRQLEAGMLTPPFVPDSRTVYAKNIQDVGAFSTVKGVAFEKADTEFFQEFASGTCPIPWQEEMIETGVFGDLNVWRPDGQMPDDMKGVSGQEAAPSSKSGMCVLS

Structure (SMILES) | IC50 [1] [µM] | IC50 (Rhodopsin kinase GRK1) [µM] | IC50 [2] [µM] | also measured
O=C(NCCc1ccccc1)c1cc([C@@H]2CCNC[C@H]2COc2ccc3c(c2)OCO3)ccc1F | > 100 | > 100 | > 100 | –
O=C(NCCc1cccnc1)c1cc([C@@H]2CCNC[C@H]2COc2ccc3c(c2)OCO3)ccc1F | > 100 | > 100 | > 100 | –
O=C(NCCc1cc[nH]n1)c1cc([C@@H]2CCNC[C@H]2COc2ccc3c(c2)OCO3)ccc1F | > 100 | > 100 | > 100 | –
O=C(NCc1cn[nH]c1)c1cc([C@@H]2CCNC[C@H]2COc2ccc3c(c2)OCO3)ccc1F | > 100 | > 100 | > 100 | –
O=C(NCCc1cn[nH]c1)c1cc([C@@H]2CCNC[C@H]2COc2ccc3c(c2)OCO3)ccc1F | > 100 | > 100 | > 100 | –
O=C(NCc1ccccc1C(F)(F)F)c1cc([C@@H]2CCNC[C@H]2COc2ccc3c(c2)OCO3)ccc1F | > 100 | > 100 | 75.7 | –
Fc1ccc([C@@H]2CCNC[C@H]2COc2ccc3c(c2)OCO3)cc1 [PAROXETINE] | > 100 | > 100 | > 100 | t1/2 (Liver): 24.3 min
CC1=C(C(=O)Nc2ccc3[nH]ncc3c2)C(c2ccc(F)cc2)NC(=O)N1 (centres undefined) [GSK-180736A] | – | > 100 | – | inhibition [3]: Active; t1/2 (Liver): 20.6 min
COc1ccccc1CNC(=O)c1cc([C@@H]2CCNC[C@H]2COc2ccc3c(c2)OCO3)ccc1F | > 100 | > 100 | > 100 | –
Cc1cccc(C)c1CNC(=O)c1cc([C@@H]2CCNC[C@H]2COc2ccc3c(c2)OCO3)ccc1F | > 100 | 24.5 | 42.3 | t1/2 (Liver): 45.9 min
O=C(NCc1ccn[nH]1)c1cc([C@@H]2CCNC[C@H]2COc2ccc3c(c2)OCO3)ccc1F | > 100 | – | – | MEC [4]: 0.1 µM; inhibition [5]: Active; concentration at 4 h [6]: 270 nM; concentration at 7 h [7]: 43 nM
Cn1ccc(CNC(=O)c2cc([C@@H]3CCNC[C@H]3COc3ccc4c(c3)OCO4)ccc2F)n1 | > 100 | > 100 | > 100 | –
O=C(Cc1cc([C@@H]2CCNC[C@H]2COc2ccc3c(c2)OCO3)ccc1F)NCCc1ccccn1 | > 100 | > 100 | > 100 | –
CNC(=O)c1cc([C@@H]2CCNC[C@H]2COc2ccc3c(c2)OCO3)ccc1F | > 100 | > 100 | > 100 | –
Cn1nccc1CNC(=O)c1cc([C@@H]2CCNC[C@H]2COc2ccc3c(c2)OCO3)ccc1F | > 100 | > 100 | > 100 | –
COc1ccccc1CNC(=O)Cc1cc([C@@H]2CCNC[C@H]2COc2ccc3c(c2)OCO3)ccc1F | 25.8 | > 100 | > 100 | –
O=C(NCCc1ccncc1)c1cc([C@@H]2CCNC[C@H]2COc2ccc3c(c2)OCO3)ccc1F | > 100 | > 100 | > 100 | –

Structure (SMILES) | IC50 [1] [µM] | IC50 (Rhodopsin kinase GRK1) [µM] | IC50 [2] [µM] | also measured
CCCn1c(CNc2cccc(C(=O)NCc3c(F)cccc3F)c2)nnc1-c1ccncn1 | – | 9.1 | 2.2 | –
Cc1cc(CNC(=O)c2cc([C@@H]3CCNC[C@H]3COc3ccc4c(c3)OCO4)ccc2F)n[nH]1 | > 100 | 86.5 | 4 | t1/2 (Liver): 10.3 min
O=C(NCc1ccccc1)c1cc([C@@H]2CCNC[C@H]2COc2ccc3c(c2)OCO3)ccc1F | > 100 | > 100 | 84.3 | –
O=C(NCc1c(Cl)cccc1Cl)c1cc([C@@H]2CCNC[C@H]2COc2ccc3c(c2)OCO3)ccc1F | > 100 | 25.8 | 33.2 | t1/2 (Liver): 36.4 min
Cn1c(CNc2cccc(C(=O)NCc3ccccc3C(F)(F)F)c2)nnc1-c1ccncc1 | – | 52.1 | 9.2 | AUC (Mus musculus): 1.9 µM·h; concentration at 4 h [6]: 5 nM; concentration at 7 h [7]: 6 nM
O=C(Cc1cc([C@@H]2CCNC[C@H]2COc2ccc3c(c2)OCO3)ccc1F)NCc1ccccn1 | 48.2 | 60 | > 100 | –
O=C(NCCc1c[nH]cn1)c1cc([C@@H]2CCNC[C@H]2COc2ccc3c(c2)OCO3)ccc1F | > 100 | > 100 | > 100 | –
O=C(NCc1c(F)cccc1F)c1cc([C@@H]2CCNC[C@H]2COc2ccc3c(c2)OCO3)ccc1F | > 100 | > 100 | 37.2 | –
O=C(NCCc1ccccn1)c1cc([C@@H]2CCNC[C@H]2COc2ccc3c(c2)OCO3)ccc1F | > 100 | > 100 | > 100 | –
O=C(NCc1ccccn1)c1cc([C@@H]2CCNC[C@H]2COc2ccc3c(c2)OCO3)ccc1F | > 100 | > 100 | 17.1 | inhibition [3]: inactive; inhibition [8]: inactive; t1/2 (Liver): 3.15 min
O=C(NCCc1c(F)cccc1F)c1cc([C@@H]2CCNC[C@H]2COc2ccc3c(c2)OCO3)ccc1F | > 100 | > 100 | 10.2 | –
O=C(NCc1ncc[nH]1)c1cc([C@@H]2CCNC[C@H]2COc2ccc3c(c2)OCO3)ccc1F | > 100 | > 100 | 14.8 | –
O=C(Cc1cc([C@@H]2CCNC[C@H]2COc2ccc3c(c2)OCO3)ccc1F)NCCc1cn[nH]c1 | > 100 | > 100 | > 100 | –
COc1cccc(OC)c1CNC(=O)c1cc(C2NC(=O)NC(C)=C2C(=O)Nc2ccc3[nH]ncc3c2)ccc1F (centres undefined) | > 100 | > 100 | > 100 | t1/2 (Liver): 3.82 min
O=C(NCc1ccncc1)c1cc([C@@H]2CCNC[C@H]2COc2ccc3c(c2)OCO3)ccc1F | > 100 | > 100 | > 100 | –
COc1cccc(OC)c1CNC(=O)c1cc([C@@H]2CCNC[C@H]2COc2ccc3c(c2)OCO3)ccc1F | > 100 | 32 | 38.4 | t1/2 (Liver): 24.9 min
O=C(NCc1cccnc1)c1cc([C@@H]2CCNC[C@H]2COc2ccc3c(c2)OCO3)ccc1F | > 100 | > 100 | 76.3 | –
